PMC12124638 (Journal of medicinal chemistry, 2017)
Non-standard residues stand in square brackets, D forms with d. Residues, ends and D or L forms follow the SMILES beside them. *: point of attachment. Cha = N[C@@H](CC1CCCCC1)C(=O)O; Decanoyl = CCCCCCCCCC(=O)*; Heptanoyl = CCCCCCC(=O)*; Octanoyl = CCCCCCCC(=O)*; Dab = NCC[C@H](N)C(=O)O; Hexanoyl = CCCCCC(=O)*

Assays:
[1] = test system: Acinetobacter baumannii ATCC 19606; assay: Sensitization to antibiotics, checkerboard MIC; assay type: cell-based; conditions: for Sensitization factor, rifampicin, Acinetobacter baumannii ATCC 19606: ratio of the MIC in the absence of paenipeptins to that in the presence of 4 μg/mL
[2] = test system: Klebsiella pneumoniae ATCC 13883; assay: Sensitization to antibiotics, checkerboard MIC; assay type: cell-based; conditions: for Sensitization factor, rifampicin, Klebsiella pneumoniae ATCC 13883: ratio of the MIC in the absence of paenipeptins to that in the presence of 4 μg/mL; for Sensitization factor, clarithromycin, Klebsiella pneumoniae ATCC 13883: MIC without / with 4 μg/mL paenipeptin
P. aeruginosa ATCC 27853 [3] = test system: P. aeruginosa ATCC 27853
[4] = test system: methicillin-resistant S. aureus ATCC 43300
[5] = test system: methicillin-resistant S. aureus strain LAC; assay: Catheter-associated biofilm in vitro; assay type: cell-based, Staphylococcus aureus; conditions: for reduction of viable biofilm-associated S. aureus cells: established catheter biofilm, n=6 catheters
P. aeruginosa ATCC 27853 [6] = assay: Time-kill assay; assay type: cell-based, Pseudomonas aeruginosa
How it was run: (§1)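 Time-kill is run with test compound at 8, 16 and 32 μg/mL. Surviving cells are counted by plating on TSA at 0, 2, 4, 6 and 24 h. Three independent experiments are run, one replicate each. Results are given as mean ± standard deviation, and final-timepoint counts are compared by ANOVA with Tukey HSD.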

S. aureus ATCC 29213 [7] = assay: Potassium ion release assay, PBFI probe; assay type: cell-based, Staphylococcus aureus; conditions: PBFI fluorescence; tested 8–64 μg/mL
P. aeruginosa ATCC 27853 [8] = assay: Impact of purified lipopolysaccharide; assay type: cell-based, Pseudomonas aeruginosa; conditions: LPS from E. coli O111:B4 at 100 μg/ml; analogue 17 at 16 μg/mL; 37°C, 60 min
How it was run: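 Cells are diluted in TSB to about 10^6 CFU/mL. E. coli O111:B4 LPS (final 10, 25, 50 or 100 μg/mL) is added, then test compound at final 16 μg/mL. Incubation is 60 min at 37 °C with shaking at 200 rpm. Survivors are counted on TSA. Three independent experiments are run, one replicate each. Counts are analysed by ANOVA and Tukey HSD.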

P. aeruginosa ATCC 27853 [9] = assay: Catheter-associated biofilm in vitro; assay type: cell-based, Pseudomonas aeruginosa; conditions: 40× MIC (40 μg/ml), 72 h exposure, n=6
S. aureus ATCC 29213 [10] = assay: Cytoplasmic membrane integrity assay, DiSC3; assay type: cell-based, Staphylococcus aureus; conditions: increase of DiSC3(5) fluorescence; tested 8–64 μg/mL
P. aeruginosa ATCC 27853 [11] = assay: Cytoplasmic membrane integrity assay, DiSC3; assay type: cell-based, Pseudomonas aeruginosa; conditions: increase of DiSC3(5) fluorescence; tested 8–64 μg/mL; buffer with 0.2 mM EDTA
P. aeruginosa ATCC 27853 [12] = assay: Potassium ion release assay, PBFI probe; assay type: cell-based, Pseudomonas aeruginosa; conditions: PBFI fluorescence; tested 8–64 μg/mL
S. aureus ATCC 29213 [13] = assay: Time-kill assay; assay type: cell-based, Staphylococcus aureus; conditions: for reduction of viable S. aureus cells: after 4 h
How it was run: as §1

[14] = test system: Escherichia coli ATCC 25922; assay: MIC in 95% human serum; assay type: cell-based; conditions: against both E. coli and S. aureus; 95% human serum versus TSB
[15] = cited from earlier work
Gram-negative bacteria = conditions: cited from earlier work
E. coli UAMS-ECPR2 = assay type: cell-based, Escherichia coli; conditions: polymyxin-resistant derivative of E. coli ATCC 25922
E. coli UAMS-ECPR1 = assay: MIC, polymyxin-resistant strain; assay type: cell-based, Escherichia coli; conditions: polymyxin-resistant derivative of E. coli ATCC 25922
K. pneumoniae UAMS-KPPR1 = assay: MIC, polymyxin-resistant strain; assay type: cell-based, Klebsiella pneumoniae; conditions: polymyxin-resistant derivative of K. pneumoniae ATCC 13883
[16] = test system: Klebsiella pneumoniae AR 0109; assay: MIC, polymyxin-resistant strain; assay type: cell-based; conditions: FDA-CDC Antibiotic-Resistance Bank
K. pneumoniae UAMS-KPPR3 = assay: MIC, polymyxin-resistant strain; assay type: cell-based, Klebsiella pneumoniae; conditions: polymyxin-resistant derivative of K. pneumoniae ATCC 13883
[17] = MIC without / with 4 μg/mL paenipeptin

CCCCCC(=O)N[C@@H](CCN)C(=O)N[C@H](C(=O)N[C@@H](CCN)C(=O)N[C@H](Cc1ccccc1)C(=O)N[C@@H](CC(C)C)C(=O)N[C@@H](CCN)C(=O)N[C@@H](C(=O)N[C@@H](CC(C)C)C(=O)N[C@@H](CO)C(N)=O)C(C)C)[C@@H](C)CC [Analogue 1] (Hexanoyl-[Dab]I[Dab][dF]L[Dab][dV]LS-NH2)
Sensitization factor, rifampicin, Acinetobacter baumannii ATCC 19606 [1]: 4,096–8,192 | Sensitization factor, rifampicin, Klebsiella pneumoniae ATCC 13883 [2]: 8,192

CCCCCCC(=O)N[C@@H](CCN)C(=O)N[C@H](C(=O)N[C@@H](CCN)C(=O)N[C@H](Cc1ccccc1)C(=O)N[C@@H](CC(C)C)C(=O)N[C@@H](CCN)C(=O)N[C@@H](C(=O)N[C@@H](CC(C)C)C(=O)N[C@@H](CO)C(N)=O)C(C)C)C(C)C [Analogue 2] (Heptanoyl-[Dab]V[Dab][dF]L[Dab][dV]LS-NH2)
Sensitization factor, rifampicin, Acinetobacter baumannii ATCC 19606 [1]: 256–512 | Sensitization factor, rifampicin, Klebsiella pneumoniae ATCC 13883 [2]: 4,096

CCCCCCCC(=O)N[C@@H](CCN)C(=O)N[C@H](C(=O)N[C@@H](CCN)C(=O)N[C@H](Cc1ccccc1)C(=O)N[C@@H](CC(C)C)C(=O)N[C@@H](CCN)C(=O)N[C@@H](C(=O)N[C@@H](CC(C)C)C(=O)N[C@@H](CCN)C(N)=O)C(C)C)[C@@H](C)CC [Analogue 9] (Octanoyl-[Dab]I[Dab][dF]L[Dab][dV]L[Dab]-NH2)
Sensitization factor, clarithromycin, Acinetobacter baumannii ATCC 19606 [1, 17]: 4,096–8,192 | Sensitization factor, erythromycin, Acinetobacter baumannii ATCC 19606 [1, 17]: 128–256 | Sensitization factor, vancomycin, Acinetobacter baumannii ATCC 19606 [1, 17]: 64–128 | Sensitization factor, rifampicin, Acinetobacter baumannii ATCC 19606 [1]: 8,192 | Sensitization factor, clarithromycin, Klebsiella pneumoniae ATCC 13883 [2]: 2,048 | Sensitization factor, rifampicin, Klebsiella pneumoniae ATCC 13883 [2]: ≥8,192

CCCCCCCC(=O)N[C@@H](CCN)C(=O)N[C@@H](CCN)C(=O)N[C@@H](CCN)C(=O)N[C@H](Cc1ccccc1)C(=O)N[C@@H](CC(C)C)C(=O)N[C@@H](CCN)C(=O)N[C@@H](C(=O)N[C@@H](CC(C)C)C(=O)N[C@@H](CCN)C(N)=O)C(C)C [Analogue 10] (Octanoyl-[Dab][Dab][Dab][dF]L[Dab][dV]L[Dab]-NH2)
Sensitization factor, rifampicin, Acinetobacter baumannii ATCC 19606 [1]: 256–512 | MIC, P. aeruginosa ATCC 27853 (P. aeruginosa ATCC 27853 [3]): 16 to 32 µg/mL | MIC, A. baumannii ATCC 19606 (A. baumannii ATCC 19606): >32 µg/mL | MIC, S. aureus ATCC 43300 [4]: >32 µg/mL

CCCCCCCCCC(=O)N[C@@H](CCN)C(=O)N[C@H](C(=O)N[C@@H](CCN)C(=O)N[C@H](Cc1ccccc1)C(=O)N[C@@H](CC(C)C)C(=O)N[C@@H](CCN)C(=O)N[C@@H](C(=O)N[C@@H](CC(C)C)C(=O)N[C@@H](CO)C(N)=O)C(C)C)[C@@H](C)CC [Analogue 12] (Decanoyl-[Dab]I[Dab][dF]L[Dab][dV]LS-NH2)
activity in the context of an established catheter-associated biofilm ([5]; data not shown): no activity

CCCCCCCCCC(=O)N[C@@H](CCN)C(=O)N[C@H](C(=O)N[C@H](C(=O)N[C@H](CC(C)C)C(=O)N[C@@H](CC(C)C)C(=O)N[C@@H](CCN)C(=O)N[C@@H](C(=O)N[C@@H](CC(C)C)C(=O)N[C@@H](CO)C(N)=O)C(C)C)[C@@H](C)O)[C@@H](C)CC [Analogue 13] (Decanoyl-[Dab]IT[dL]L[Dab][dV]LS-NH2)
synergism with rifampicin, in words ([1]; against Acinetobacter and Klebsiella): did not show synergism | MIC, A. baumannii ATCC 19606 (A. baumannii ATCC 19606): >32 µg/mL | MIC, S. aureus ATCC 43300 [4]: >32 µg/mL

CC[C@H](C)[C@H](NC(=O)[C@H](CCN)NC(=O)[C@@H](N)CC1CCCCC1)C(=O)N[C@@H](CCN)C(=O)N[C@H](Cc1ccccc1)C(=O)N[C@@H](CC(C)C)C(=O)N[C@@H](CCN)C(=O)N[C@@H](C(=O)N[C@@H](CC(C)C)C(=O)N[C@@H](CO)C(N)=O)C(C)C [Analogue 16] (H-[Cha][Dab]I[Dab][dF]L[Dab][dV]LS-NH2)
Sensitization factor, ampicillin, Acinetobacter baumannii ATCC 19606 [1, 17]: 2–4 | Sensitization factor, clarithromycin, Acinetobacter baumannii ATCC 19606 [1, 17]: 2,048 | Sensitization factor, vancomycin, Acinetobacter baumannii ATCC 19606 [1, 17]: 32–64 | Sensitization factor, rifampicin, Acinetobacter baumannii ATCC 19606 [1]: 4,096 | Sensitization factor, clarithromycin, Klebsiella pneumoniae ATCC 13883 [2]: 2,048–4,096 | Sensitization factor, rifampicin, Klebsiella pneumoniae ATCC 13883 [2]: ≥8,192

CC(C)C[C@H](NC(=O)[C@@H](Cc1ccccc1)NC(=O)[C@H](CCN)NC(=O)[C@H](Cc1ccccc1)NC(=O)[C@H](CCN)NC(=O)[C@@H](N)CC1CCCCC1)C(=O)N[C@@H](CCN)C(=O)N[C@H](CC(C)C)C(=O)N[C@@H](Cc1ccccc1)C(=O)N[C@@H](CO)C(N)=O [Analogue 17] (H-[Cha][Dab]F[Dab][dF]L[Dab][dL]FS-NH2)
reduction of viable P. aeruginosa cells (P. aeruginosa ATCC 27853 [6]; 8 μg/ml, 2 h): 2.2 log | viable P. aeruginosa cells at 24 h (P. aeruginosa ATCC 27853 [6]; 8 μg/ml, 24 h): significant bacterial regrowth | reduction of viable P. aeruginosa cells (P. aeruginosa ATCC 27853 [6]; 16 μg/ml, within 2 h): 3.7 logs | viable P. aeruginosa cells after 24 h exposure (P. aeruginosa ATCC 27853 [6]; 32 μg/ml or 16 μg/ml, 24 h): no viable cells were detected | reduction of viable P. aeruginosa cells (P. aeruginosa ATCC 27853 [6]; 32 μg/ml, within 2 h): 5.1 logs | concentration that significantly released intracellular potassium ions (S. aureus ATCC 29213 [7]): 32 to 64 µg/mL | impact of purified LPS on bactericidal activity (P. aeruginosa ATCC 27853 [8]): neutralized the bactericidal activity | reduction of viable biofilm-associated S. aureus cells ([5]; 40 μg/mL (5 × MIC), 72 h exposure): 3 log | reduction of viable biofilm-associated S. aureus cells ([5]; 160 μg/mL (20 × MIC), 72 h exposure): 5 log | catheters completely cleared of viable bacteria ([5]; 20 times the MIC of each antibiotic, six catheters, 72 h exposure): 50% | reduction in the number of viable P. aeruginosa cells in an established biofilm (P. aeruginosa ATCC 27853 [9]): 2.6 log | concentration that depolarized the membrane potential (S. aureus ATCC 29213 [10]): ≥ 16 µg/mL | concentration that depolarized the membrane potential (P. aeruginosa ATCC 27853 [11]): ≥ 16 µg/mL | concentration that significantly released intracellular potassium ions (P. aeruginosa ATCC 27853 [12]): 32 to 64 µg/mL | viable S. aureus cells on exposure (S. aureus ATCC 29213 [13]; 8 μg/ml): Regrowth | reduction of viable S. aureus cells (S. aureus ATCC 29213 [13]; 16 μg/ml): 3.1 logs | reduction of viable S. aureus cells (S. aureus ATCC 29213 [13]; 32 μg/ml): 5.4 logs | increase in MIC in the presence of human serum [14]: 8 to 16 fold | reduction in activity in the presence of human serum [14]: 88–94%

CCCCCCCCCC(=O)N[C@@H](Cc1c[nH]c2ccccc12)C(=O)N[C@H](CC(N)=O)C(=O)N[C@@H](CC(=O)O)C(=O)N[C@@H]1C(=O)NCC(=O)N[C@@H](CCCN)C(=O)N[C@@H](CC(=O)O)C(=O)N[C@H](C)C(=O)N[C@@H](CC(=O)O)C(=O)NCC(=O)N[C@H](CO)C(=O)N[C@@H]([C@H](C)CC(=O)O)C(=O)N[C@@H](CC(=O)c2ccccc2N)C(=O)O[C@@H]1C [daptomycin]
bound to plasma proteins [15]: 94%

CO[C@H]1/C=C/O[C@@]2(C)Oc3c(C)c(O)c4c(O)c(c(/C=N/N5CCN(C)CC5)c(O)c4c3C2=O)NC(=O)/C(C)=C\C=C\[C@H](C)[C@H](O)[C@@H](C)[C@@H](O)[C@@H](C)[C@H](OC(C)=O)[C@@H]1C [rifampicin, reference compound]
MIC ([1]; Acinetobacter baumannii, ATCC19606, read-out: MIC of rifampicin alone, in μM): 19.4 µM | MIC of rifampicin against Gram-negative bacteria without C10X (Gram-negative bacteria): 8 to 32 µg/mL

Polymyxin B
MIC, E. coli UAMS-ECPR2 (E. coli UAMS-ECPR2): 32 µg/mL | MIC, E. coli UAMS-ECPR1 (E. coli UAMS-ECPR1): 32 µg/mL | MIC, K. pneumoniae UAMS-KPPR1 (K. pneumoniae UAMS-KPPR1): >32 µg/mL | MIC, Klebsiella pneumoniae AR 0109 [16]: 16 to 32 µg/mL | MIC, K. pneumoniae UAMS-KPPR3 (K. pneumoniae UAMS-KPPR3): >32 µg/mL
